Format in all cases: functional, organism-based
One assay concerns Human orthopneumovirus. As to the kind of experiment: Inhibitory concentration was evaluated against human respiratory syncytial virus,(HRSV) strain A2. A digest of the protocol:
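HRSV strain A2 (160 PFU/well) on human foreskin fibroblasts seeded 4 × 10^4/well day 0. Compound added day 1, serially diluted 2-fold over 10 concentrations, at least in duplicate. After 4 days at 37 °C, virus growth quantified by ELISA. IC50 = 50% growth inhibition, averaged; tested in two separate weeks, retested if values differed over 2-fold.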

In a further assay the test system is Human alphaherpesvirus 1. Kind of assay: Inhibitory concentration was evaluated against herpes simplex 1,strain patton. The method, boiled down:
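HSV-1 strain Patton in African green monkey kidney (Vero) cells, seeded 4 × 10^4/well on day 0. Compound added day 1 as 10 two-fold dilutions, at least in duplicate, then virus added. Growth measured by ELISA 28 h post-infection. IC50 = 50% growth inhibition, averaged; repeated in two different weeks, retested if over 2-fold apart.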

A further assay concerns Human betaherpesvirus 5. As to the kind of experiment: Inhibitory concentration was evaluated against human cytomegalovirus (HCMV),strain Ad169. A digest of the protocol: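 HCMV Ad169 engineered to encode β-glucuronidase. Human foreskin fibroblasts seeded 4 × 10^4/well on day 0. Compound added day 1 as 10 two-fold dilutions, each at least in duplicate, then virus added. Growth read as β-glucuronidase in culture on day 4. IC50 averaged; each compound run at least twice in different weeks, retested if IC50s differed over 2-fold.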

In general, IC50 refers to the point on the concentration scale where inhibition reaches its midpoint. Take `CCCN(CCC)S(=O)(=O)c1cccc(Nc2nc(Nc3cccc(S(=O)(=O)N(CCC)CCC)c3)nc(Nc3ccc(-c4ccc(Nc5nc(Nc6cccc(S(=O)(=O)N(CCC)CCC)c6)nc(Nc6cccc(S(=O)(=O)N(CCC)CCC)c6)n5)cc4S(=O)(=O)O)c(S(=O)(=O)O)c3)n2)c1`: the IC50 in the assay with Human orthopneumovirus, in the assay with Human alphaherpesvirus 1 and in the assay with Human betaherpesvirus 5 was greater than 25 µM throughout.

For the molecule `NC(=O)CCNS(=O)(=O)c1cccc(Nc2nc(Nc3cccc(S(=O)(=O)NCCC(N)=O)c3)nc(Nc3ccc(-c4ccc(Nc5nc(Nc6cccc(S(=O)(=O)NCCC(N)=O)c6)nc(Nc6cccc(S(=O)(=O)NCCC(N)=O)c6)n5)cc4S(=O)(=O)O)c(S(=O)(=O)O)c3)n2)c1`, the figures for the 50% inhibitory concentration (IC50) in the assay on Human orthopneumovirus, in the assay with Human alphaherpesvirus 1 and in the assay with Human betaherpesvirus 5 were 0.24 µM, greater than 25 µM and 1.2 µM, respectively.

Regarding `O=S(=O)(O)c1cc(Nc2nc(Nc3cccc(S(=O)(=O)N(CCO)CCO)c3)nc(Nc3cccc(S(=O)(=O)N(CCO)CCO)c3)n2)ccc1-c1ccc(Nc2nc(Nc3cccc(S(=O)(=O)N(CCO)CCO)c3)nc(Nc3cccc(S(=O)(=O)N(CCO)CCO)c3)n2)cc1S(=O)(=O)O`, the IC50 is 0.09 µM in the assay with Human orthopneumovirus, 14.7 µM in the assay with Human alphaherpesvirus 1 and 2.3 µM in the assay with Human betaherpesvirus 5.

`Cc1cc(-c2cc(C)c(Nc3nc(Nc4cccc(S(=O)(=O)N(CCC(N)=O)CCC(N)=O)c4)nc(Nc4cccc(S(=O)(=O)N(CCC(N)=O)CCC(N)=O)c4)n3)cc2S(=O)(=O)O)c(S(=O)(=O)O)cc1Nc1nc(Nc2cccc(S(=O)(=O)N(CCC(N)=O)CCC(N)=O)c2)nc(Nc2cccc(S(=O)(=O)N(CCC(N)=O)CCC(N)=O)c2)n1`: the IC50 was found to be 0.25 µM in the assay with Human orthopneumovirus, 20 µM in the assay on Human alphaherpesvirus 1 and 20.5 µM with Human betaherpesvirus 5.

`NC(=O)CCN(CCC(N)=O)C(=O)c1cccc(Nc2nc(Nc3cccc(C(=O)N(CCC(N)=O)CCC(N)=O)c3)nc(Nc3ccc(-c4ccc(Nc5nc(Nc6cccc(C(=O)N(CCC(N)=O)CCC(N)=O)c6)nc(Nc6cccc(C(=O)N(CCC(N)=O)CCC(N)=O)c6)n5)cc4S(=O)(=O)O)c(S(=O)(=O)O)c3)n2)c1` had an IC50 in the assay on Human orthopneumovirus greater than 25 µM.

With `NC(=O)CCN(CCC(N)=O)S(=O)(=O)c1ccc(Nc2nc(Nc3ccc(S(=O)(=O)N(CCC(N)=O)CCC(N)=O)cc3)nc(Nc3ccc(-c4ccc(Nc5nc(Nc6ccc(S(=O)(=O)N(CCC(N)=O)CCC(N)=O)cc6)nc(Nc6ccc(S(=O)(=O)N(CCC(N)=O)CCC(N)=O)cc6)n5)cc4S(=O)(=O)O)c(S(=O)(=O)O)c3)n2)cc1`, the IC50 is 2.9 µM with Human orthopneumovirus, 17.7 µM in the assay on Human alphaherpesvirus 1 and 14.7 µM in the assay with Human betaherpesvirus 5.

Take `NC(=O)CCN(CCC(N)=O)S(=O)(=O)c1cccc(Nc2nc(Nc3cccc(S(=O)(=O)N(CCC(N)=O)CCC(N)=O)c3)nc(Nc3ccc(-c4ccc(Nc5nc(Nc6cccc(S(=O)(=O)N(CCC(N)=O)CCC(N)=O)c6)nc(Nc6cccc(S(=O)(=O)N(CCC(N)=O)CCC(N)=O)c6)n5)cc4C(=O)O)c(C(=O)O)c3)n2)c1`: the half-maximal inhibitory concentration (IC50) in the assay with Human orthopneumovirus came to 0.35 µM; in the assay on Human alphaherpesvirus 1, 7.5 µM; with Human betaherpesvirus 5, 0.9 µM.

With `NS(=O)(=O)c1cccc(Nc2nc(Nc3cccc(S(N)(=O)=O)c3)nc(Nc3ccc(-c4ccc(Nc5nc(Nc6cccc(S(N)(=O)=O)c6)nc(Nc6cccc(S(N)(=O)=O)c6)n5)cc4S(=O)(=O)O)c(S(=O)(=O)O)c3)n2)c1`, the IC50 in the assay on Human orthopneumovirus came to 1.7 µM; in the assay with Human alphaherpesvirus 1, 8.8 µM; with Human betaherpesvirus 5, 1.2 µM.

For `Cc1ccc(S(=O)(=O)N(CCC(N)=O)CCC(N)=O)cc1Nc1nc(Nc2ccc(-c3ccc(Nc4nc(Nc5cc(S(=O)(=O)N(CCC(N)=O)CCC(N)=O)ccc5C)nc(Nc5cc(S(=O)(=O)N(CCC(N)=O)CCC(N)=O)ccc5C)n4)cc3S(=O)(=O)O)c(S(=O)(=O)O)c2)nc(Nc2cc(S(=O)(=O)N(CCC(N)=O)CCC(N)=O)ccc2C)n1`, in the assay with Human orthopneumovirus, the IC50 was greater than 25 µM.

For `NC(=O)CCN(CCC(N)=O)S(=O)(=O)c1cccc(Nc2nc(Nc3cccc(S(=O)(=O)N(CCC(N)=O)CCC(N)=O)c3)nc(Nc3ccc(CCc4ccc(Nc5nc(Nc6cccc(S(=O)(=O)N(CCC(N)=O)CCC(N)=O)c6)nc(Nc6cccc(S(=O)(=O)N(CCC(N)=O)CCC(N)=O)c6)n5)cc4S(=O)(=O)O)c(S(=O)(=O)O)c3)n2)c1`, the values for the concentration for half-maximal inhibition (IC50) in the assay on Human orthopneumovirus and in the assay on Human betaherpesvirus 5 were 22.5 µM and greater than 25 µM, respectively.

As to `NC(=O)CCN(CCC(N)=O)S(=O)(=O)c1cccc(Nc2nc(Nc3cccc(S(=O)(=O)N(CCC(N)=O)CCC(N)=O)c3)nc(Nc3ccc(-c4ccc(Nc5nc(Nc6cccc(S(=O)(=O)N(CCC(N)=O)CCC(N)=O)c6)nc(Nc6cccc(S(=O)(=O)N(CCC(N)=O)CCC(N)=O)c6)n5)cc4CO)c(CO)c3)n2)c1`, the half-maximal inhibitory concentration (IC50) in the assay on Human orthopneumovirus, in the assay with Human alphaherpesvirus 1 and with Human betaherpesvirus 5 was greater than 25 µM throughout.

Regarding `Cc1cc(-c2ccc(Nc3nc(Nc4cccc(S(=O)(=O)N(CCC(N)=O)CCC(N)=O)c4)nc(Nc4cccc(S(=O)(=O)N(CCC(N)=O)CCC(N)=O)c4)n3)c(C)c2)ccc1Nc1nc(Nc2cccc(S(=O)(=O)N(CCC(N)=O)CCC(N)=O)c2)nc(Nc2cccc(S(=O)(=O)N(CCC(N)=O)CCC(N)=O)c2)n1`, the IC50 was greater than 25 µM with Human orthopneumovirus, 25 µM in the assay on Human alphaherpesvirus 1 and greater than 25 µM in the assay on Human betaherpesvirus 5.

Take `NC(=O)CCN(CCC(N)=O)S(=O)(=O)c1cccc(Nc2nc(Nc3cccc(S(=O)(=O)N(CCC(N)=O)CCC(N)=O)c3)nc(Nc3ccc(-c4ccc(Nc5nc(Nc6cccc(S(=O)(=O)N(CCC(N)=O)CCC(N)=O)c6)nc(Nc6cccc(S(=O)(=O)N(CCC(N)=O)CCC(N)=O)c6)n5)cc4S(=O)(=O)O)c(S(=O)(=O)O)c3)n2)c1`: the IC50 with Human orthopneumovirus is 0.05 µM; in the assay on Human alphaherpesvirus 1 it was greater than 25 µM; in the assay on Human betaherpesvirus 5, 18.5 µM.

Consider `COC(=O)c1cc(Nc2nc(Nc3cccc(S(=O)(=O)N(CCC(N)=O)CCC(N)=O)c3)nc(Nc3cccc(S(=O)(=O)N(CCC(N)=O)CCC(N)=O)c3)n2)ccc1-c1ccc(Nc2nc(Nc3cccc(S(=O)(=O)N(CCC(N)=O)CCC(N)=O)c3)nc(Nc3cccc(S(=O)(=O)N(CCC(N)=O)CCC(N)=O)c3)n2)cc1C(=O)OC`, for which the IC50 in the assay with Human orthopneumovirus and in the assay with Human betaherpesvirus 5 was greater than 25 µM throughout.

With `NC(=O)CCN(CCC(N)=O)S(=O)(=O)c1cccc(Nc2nc(Nc3cccc(S(=O)(=O)N(CCC(N)=O)CCC(N)=O)c3)nc(Nc3ccc(/C=C/c4ccc(Nc5nc(Nc6cccc(S(=O)(=O)N(CCC(N)=O)CCC(N)=O)c6)nc(Nc6cccc(S(=O)(=O)N(CCC(N)=O)CCC(N)=O)c6)n5)cc4S(=O)(=O)O)c(S(=O)(=O)O)c3)n2)c1`, the 50% inhibitory concentration (IC50) in the assay on Human orthopneumovirus was 0.15 µM; in the assay on Human alphaherpesvirus 1, 5.5 µM; with Human betaherpesvirus 5 it was greater than 25 µM.

The record behind these values is ChEMBL document CHEMBL1131306, “Novel and specific respiratory syncytial virus inhibitors that target virus fusion” (J Med Chem, 1998).
